Results reported in ChEMBL document CHEMBL4330096, “Discovery of potent and selective 5-azaindazole inhibitors of leucine-rich repeat kinase 2 (LRRK2) - Part 1” (Bioorg Med Chem Lett, 2019).

Assays:
[1] = target: Tyrosine-protein kinase SYK (Homo sapiens) (UniProt P43405); assay: Inhibition of SYK (unknown origin) at 10 uM relative to control
In short: (§1)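 Single-concentration screen across a panel of 59 protein kinases, with each compound tested at one fixed concentration. The read-out is residual kinase activity relative to control. Panel results are also condensed into a rescaled geometric mean (RGM) selectivity score.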

[2] = target: Serine/threonine-protein kinase 26 (Homo sapiens) (UniProt Q9P289); assay: Inhibition of MST4 (unknown origin) at 10 uM relative to control
Chain of Serine/threonine-protein kinase 26 (Homo sapiens) (Q9P289 2-416 limits assumed): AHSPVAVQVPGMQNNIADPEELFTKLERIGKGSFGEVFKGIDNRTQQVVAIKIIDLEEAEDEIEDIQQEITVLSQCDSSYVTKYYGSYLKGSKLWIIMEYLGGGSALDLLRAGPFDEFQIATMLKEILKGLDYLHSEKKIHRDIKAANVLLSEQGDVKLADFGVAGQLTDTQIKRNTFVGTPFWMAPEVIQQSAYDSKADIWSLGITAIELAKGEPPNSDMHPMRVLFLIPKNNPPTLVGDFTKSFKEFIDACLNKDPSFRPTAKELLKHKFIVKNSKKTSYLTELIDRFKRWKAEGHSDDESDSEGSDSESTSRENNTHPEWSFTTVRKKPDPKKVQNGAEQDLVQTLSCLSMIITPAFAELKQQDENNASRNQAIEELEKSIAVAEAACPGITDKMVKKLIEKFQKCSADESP
In short: (§2)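 Single-concentration screen of each compound against a 59-protein-kinase panel, run at 10 µM or 1 µM. Activity relative to control is shown as a heat map across the panel.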

[3] = target: T1, Serine/threonine-protein kinase BRSK2 (Homo sapiens) (UniProt Q8IWQ3); assay: Inhibition of BRSK2 (unknown origin) at 10 uM relative to control
T1 sequence (whole entry): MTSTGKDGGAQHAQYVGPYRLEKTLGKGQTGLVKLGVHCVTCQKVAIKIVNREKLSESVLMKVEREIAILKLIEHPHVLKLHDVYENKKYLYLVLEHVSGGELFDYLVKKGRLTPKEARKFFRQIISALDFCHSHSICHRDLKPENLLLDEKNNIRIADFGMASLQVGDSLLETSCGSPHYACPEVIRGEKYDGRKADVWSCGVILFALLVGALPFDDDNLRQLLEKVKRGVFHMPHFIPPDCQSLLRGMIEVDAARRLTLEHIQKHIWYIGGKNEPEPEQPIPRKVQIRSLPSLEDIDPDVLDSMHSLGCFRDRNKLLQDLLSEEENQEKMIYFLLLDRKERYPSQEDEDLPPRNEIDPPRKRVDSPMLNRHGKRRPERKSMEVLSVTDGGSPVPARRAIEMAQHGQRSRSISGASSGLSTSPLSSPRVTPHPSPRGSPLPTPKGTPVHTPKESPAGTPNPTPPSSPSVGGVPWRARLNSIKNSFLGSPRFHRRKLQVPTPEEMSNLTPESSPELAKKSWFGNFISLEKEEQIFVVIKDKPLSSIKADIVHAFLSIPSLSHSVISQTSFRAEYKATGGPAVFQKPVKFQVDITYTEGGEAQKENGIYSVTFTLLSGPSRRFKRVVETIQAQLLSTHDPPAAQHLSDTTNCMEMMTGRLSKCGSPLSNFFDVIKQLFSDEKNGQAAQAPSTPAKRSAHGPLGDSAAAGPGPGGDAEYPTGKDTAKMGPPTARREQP
In short: (§3)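 Single-point screen of each compound against a panel of 59 protein kinases, at 1 or 10 μM. The panel data are also summarised as a rescaled geometric mean selectivity score.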

[4] = target: T2, Protein kinase C zeta type (Homo sapiens) (UniProt Q05513); assay: Inhibition of PKCz (unknown origin) at 10 uM relative to control; in short: as §2
T2 sequence (whole entry): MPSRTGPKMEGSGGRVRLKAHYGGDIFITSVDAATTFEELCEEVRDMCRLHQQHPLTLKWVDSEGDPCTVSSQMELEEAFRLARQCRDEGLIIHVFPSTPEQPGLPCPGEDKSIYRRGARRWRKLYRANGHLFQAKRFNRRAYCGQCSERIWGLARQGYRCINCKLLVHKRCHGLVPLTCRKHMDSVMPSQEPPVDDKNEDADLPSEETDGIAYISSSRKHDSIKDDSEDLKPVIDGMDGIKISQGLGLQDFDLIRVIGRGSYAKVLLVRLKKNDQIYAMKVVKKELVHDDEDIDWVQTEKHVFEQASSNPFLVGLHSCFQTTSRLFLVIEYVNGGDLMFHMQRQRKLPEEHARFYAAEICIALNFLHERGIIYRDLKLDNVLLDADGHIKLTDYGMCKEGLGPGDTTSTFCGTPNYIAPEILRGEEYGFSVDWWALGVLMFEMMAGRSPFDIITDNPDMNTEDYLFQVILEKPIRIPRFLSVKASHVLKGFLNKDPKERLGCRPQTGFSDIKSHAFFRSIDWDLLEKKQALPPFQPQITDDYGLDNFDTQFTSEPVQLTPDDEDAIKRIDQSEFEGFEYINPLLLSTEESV

[5] = target: Tyrosine-protein kinase Yes (Homo sapiens) (UniProt P07947); assay: Inhibition of YES1 (unknown origin) at 10 uM relative to control; in short: as §1
Chain of Tyrosine-protein kinase Yes (Homo sapiens) (P07947 2-543 limits assumed): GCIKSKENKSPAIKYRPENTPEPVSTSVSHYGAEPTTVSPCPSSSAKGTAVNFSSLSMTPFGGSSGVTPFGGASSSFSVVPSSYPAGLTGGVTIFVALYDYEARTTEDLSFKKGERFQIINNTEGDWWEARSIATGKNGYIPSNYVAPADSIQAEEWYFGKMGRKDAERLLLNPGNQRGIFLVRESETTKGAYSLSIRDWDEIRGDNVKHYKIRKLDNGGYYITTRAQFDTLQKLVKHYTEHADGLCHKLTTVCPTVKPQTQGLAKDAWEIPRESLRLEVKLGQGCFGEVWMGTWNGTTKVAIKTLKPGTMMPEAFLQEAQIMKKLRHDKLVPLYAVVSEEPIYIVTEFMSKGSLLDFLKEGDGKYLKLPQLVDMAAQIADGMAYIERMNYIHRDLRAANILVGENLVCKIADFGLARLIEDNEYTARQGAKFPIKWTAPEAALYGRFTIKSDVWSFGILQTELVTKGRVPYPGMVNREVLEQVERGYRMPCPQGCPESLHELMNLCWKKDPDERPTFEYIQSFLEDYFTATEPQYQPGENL

[6] = target: Protein kinase C alpha type (Homo sapiens) (UniProt P17252); assay: Inhibition of PKCa (unknown origin) at 10 uM relative to control; in short: as §2
[7] = target: Tyrosine-protein kinase Lck (Homo sapiens) (UniProt P06239); assay: Inhibition of Lck (unknown origin) at 10 uM relative to control; in short: as §3
Chain of Tyrosine-protein kinase Lck (Homo sapiens) (P06239 2-509 limits assumed): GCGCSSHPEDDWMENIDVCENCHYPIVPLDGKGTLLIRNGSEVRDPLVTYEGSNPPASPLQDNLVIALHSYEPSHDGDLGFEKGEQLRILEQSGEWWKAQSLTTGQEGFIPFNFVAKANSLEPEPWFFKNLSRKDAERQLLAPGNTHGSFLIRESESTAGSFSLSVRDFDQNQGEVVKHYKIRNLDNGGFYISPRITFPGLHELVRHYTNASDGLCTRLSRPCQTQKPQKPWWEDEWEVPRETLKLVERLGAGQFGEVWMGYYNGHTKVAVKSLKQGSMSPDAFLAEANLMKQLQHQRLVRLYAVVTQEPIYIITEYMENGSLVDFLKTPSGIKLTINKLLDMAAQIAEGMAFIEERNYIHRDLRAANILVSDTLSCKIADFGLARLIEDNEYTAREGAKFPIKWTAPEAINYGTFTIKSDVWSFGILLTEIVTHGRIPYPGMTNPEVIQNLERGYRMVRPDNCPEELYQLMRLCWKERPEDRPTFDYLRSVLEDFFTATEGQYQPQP

[8] = target: Ribosomal protein S6 kinase beta-1 (Homo sapiens) (UniProt P23443); assay: Inhibition of S6K1 (unknown origin) at 10 uM relative to control; in short: as §1
Chain of Ribosomal protein S6 kinase beta-1 (Homo sapiens) (P23443 whole entry, looked up): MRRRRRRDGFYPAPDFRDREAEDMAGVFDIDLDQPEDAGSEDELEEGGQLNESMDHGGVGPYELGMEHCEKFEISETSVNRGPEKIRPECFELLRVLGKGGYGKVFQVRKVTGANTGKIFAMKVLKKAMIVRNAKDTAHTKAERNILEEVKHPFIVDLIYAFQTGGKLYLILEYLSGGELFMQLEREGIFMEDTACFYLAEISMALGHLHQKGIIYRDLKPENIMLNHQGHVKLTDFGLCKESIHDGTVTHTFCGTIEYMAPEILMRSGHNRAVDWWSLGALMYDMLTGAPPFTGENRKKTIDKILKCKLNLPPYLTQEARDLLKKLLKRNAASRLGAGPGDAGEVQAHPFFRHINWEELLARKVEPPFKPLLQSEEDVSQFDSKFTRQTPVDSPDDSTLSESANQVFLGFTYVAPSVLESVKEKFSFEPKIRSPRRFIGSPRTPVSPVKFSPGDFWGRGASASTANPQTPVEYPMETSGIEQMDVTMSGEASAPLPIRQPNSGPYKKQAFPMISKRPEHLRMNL

[9] = target: SRSF protein kinase 1 (Homo sapiens) (UniProt Q96SB4); assay: Inhibition of SRPK1 (unknown origin) at 10 uM relative to control; in short: as §1
Chain of SRSF protein kinase 1 (Homo sapiens) (Q96SB4 whole entry): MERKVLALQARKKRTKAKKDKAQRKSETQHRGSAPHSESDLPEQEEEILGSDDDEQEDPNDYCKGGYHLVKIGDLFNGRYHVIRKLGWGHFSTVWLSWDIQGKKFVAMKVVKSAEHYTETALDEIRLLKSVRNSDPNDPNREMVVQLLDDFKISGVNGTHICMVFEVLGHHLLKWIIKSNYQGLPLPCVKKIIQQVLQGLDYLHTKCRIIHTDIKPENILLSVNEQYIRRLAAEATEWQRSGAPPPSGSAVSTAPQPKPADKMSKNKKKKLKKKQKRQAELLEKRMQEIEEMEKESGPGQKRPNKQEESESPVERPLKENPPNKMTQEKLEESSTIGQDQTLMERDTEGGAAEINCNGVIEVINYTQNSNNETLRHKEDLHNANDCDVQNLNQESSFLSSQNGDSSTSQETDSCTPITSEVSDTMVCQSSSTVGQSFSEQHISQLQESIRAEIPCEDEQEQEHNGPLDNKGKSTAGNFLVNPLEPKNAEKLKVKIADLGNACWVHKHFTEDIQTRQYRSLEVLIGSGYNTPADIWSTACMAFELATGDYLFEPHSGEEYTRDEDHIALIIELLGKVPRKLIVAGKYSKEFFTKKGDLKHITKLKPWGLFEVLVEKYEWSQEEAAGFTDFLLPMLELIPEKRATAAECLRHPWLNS

[10] = target: Serine/threonine-protein kinase Chk2 (Homo sapiens) (UniProt O96017); assay: Inhibition of CHK2 (unknown origin) at 10 uM relative to control; in short: as §3
Chain of Serine/threonine-protein kinase Chk2 (Homo sapiens) (O96017 whole entry): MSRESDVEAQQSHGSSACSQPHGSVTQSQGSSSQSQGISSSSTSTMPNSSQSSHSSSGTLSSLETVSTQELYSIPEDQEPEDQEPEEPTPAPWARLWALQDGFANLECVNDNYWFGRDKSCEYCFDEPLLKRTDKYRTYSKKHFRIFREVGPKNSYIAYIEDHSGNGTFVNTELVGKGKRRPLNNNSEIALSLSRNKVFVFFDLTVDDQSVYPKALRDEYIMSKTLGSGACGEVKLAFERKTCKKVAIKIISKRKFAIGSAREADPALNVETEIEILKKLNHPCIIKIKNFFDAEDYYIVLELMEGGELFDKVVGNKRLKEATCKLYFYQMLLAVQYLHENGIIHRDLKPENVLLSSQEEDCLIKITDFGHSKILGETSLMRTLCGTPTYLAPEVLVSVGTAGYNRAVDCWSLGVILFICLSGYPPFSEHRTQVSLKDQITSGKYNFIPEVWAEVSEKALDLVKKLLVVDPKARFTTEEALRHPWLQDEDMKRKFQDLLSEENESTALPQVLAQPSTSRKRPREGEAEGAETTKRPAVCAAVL

[11] = target: MAP kinase-interacting serine/threonine-protein kinase 1 (Homo sapiens) (UniProt Q9BUB5); assay: Inhibition of MNK1 (unknown origin) at 10 uM relative to control; in short: as §2
Chain of MAP kinase-interacting serine/threonine-protein kinase 1 (Homo sapiens) (Q9BUB5 whole entry, looked up): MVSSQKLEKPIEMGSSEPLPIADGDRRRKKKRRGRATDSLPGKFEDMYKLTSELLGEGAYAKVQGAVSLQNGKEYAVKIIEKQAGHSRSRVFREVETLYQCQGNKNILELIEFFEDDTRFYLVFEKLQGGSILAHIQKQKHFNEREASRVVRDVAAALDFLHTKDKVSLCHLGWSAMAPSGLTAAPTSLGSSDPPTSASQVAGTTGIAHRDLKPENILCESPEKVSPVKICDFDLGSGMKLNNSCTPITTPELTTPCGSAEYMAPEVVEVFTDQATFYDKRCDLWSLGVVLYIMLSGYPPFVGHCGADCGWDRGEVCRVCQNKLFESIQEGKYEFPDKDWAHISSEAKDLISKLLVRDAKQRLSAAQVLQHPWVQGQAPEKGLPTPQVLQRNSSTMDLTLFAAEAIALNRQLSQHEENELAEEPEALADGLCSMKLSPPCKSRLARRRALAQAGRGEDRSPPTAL

[12] = Stability in mouse liver microsomes assessed as compound turnover rate measured after 30 mins; type: ADME, Microsome; conditions: read-out: Drug metabolism
In short: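 In vitro incubation of compound with liver microsomes: human (HLM) for 40 min, mouse (MLM) for 30 min. Reported as % turnover of parent compound.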

SMILES	inhibition [1] [%]	inhibition [2] [%]	inhibition [3] [%]	inhibition [4] [%]	inhibition [5] [%]	inhibition [6] [%]	inhibition [7] [%]	inhibition [8] [%]	inhibition [9] [%]	inhibition [10] [%]	inhibition [11] [%]	metabolised at 0.5 h [12] [%]
Cc1n[nH]c2ccnc(Nc3ccccc3F)c12	0	28	68	0	26	26	22	36	17	26	18	–
CC(C)n1cc(-c2n[nH]c3ccnc(OC4CCOCC4)c23)cn1	–	–	–	–	–	–	–	–	–	–	–	20
c1cc(-c2n[nH]c3ccnc(OC4CCOCC4)c23)cc(N2CCOCC2)n1	–	–	–	–	–	–	–	–	–	–	–	19
Cc1n[nH]c2ccnc(NC3CCCCC3)c12	17	51	46	0	30	25	13	28	10	37	0	13
Cc1n[nH]c2ccnc(Nc3ccc4ncsc4c3)c12	0	–	35	–	–	–	8	19	0	36	–	–
Cc1n[nH]c2ccnc(OC3CCCCC3)c12	16	48	67	19	44	61	47	78	20	63	12	37
